Assay results gathered from unrelated publications.
pIC50: −log10 of the molar value.
Read-out: cell growth or viability

Structure (SMILES)	cell line	test	setting	quantity	value
CO[C@H]1[C@H](O[C@H]([C@H]2O[C@@H](n3ccc(=O)[nH]c3=O)[C@H](O)[C@@H]2O)[C@H](NCCCNC(=O)[C@@H](NC(=O)[C@@H](NC(=O)N[C@H](C(=O)O)C(C)C)[C@@H]2CCN=C(N)N2)[C@@H](OC(=O)CCCCCCCCCCCCN(O)C(=N)N)C(C)C)C(=O)O)O[C@H](CN)[C@H]1O	SK-BR-3	WST-1	–	pIC50	6.23
O=C(NO)c1ccc(Cn2cnc3c(Nc4ccc(Cl)cc4)ncnc32)cc1	U-266	MTT	72 h	pIC50	6.20
O=[N+]([O-])c1ccc(Sc2cccc[n+]2[O-])c2nonc12	MP41	ATP luminescence	72 h	pIC50	5.59
COc1cc(C(=O)c2nc(-c3ccc4cc[nH]c4c3)c[nH]2)cc(OC)c1OC	M14	MTS	72 h	pIC50	7.84
FC(F)(F)c1ccc(-c2cc(COc3cc(C(F)(F)F)nc4ccccc34)on2)cc1	HL-60	MTS	72 h	pIC50	< 4.00
COc1cc(C(=O)c2nc(-c3cccc4c3CCN4)c[nH]2)cc(OC)c1OC	M14	MTS	72 h	pIC50	7.36
CC(C)CNC(=S)N/N=C/c1cccc2cc3ccccc3nc12	SK-BR-3	MTT	48 h	pIC50	< 4.30
C[C@H]1[C@H](C)CC[C@]2(C)CC[C@]3(C)C(=CC(=O)[C@@H]4[C@@]5(C)CC[C@@H](O)[C@](C)(C(=O)NCc6cn(-c7ccccc7C(F)(F)F)nn6)[C@@H]5CC[C@]43C)[C@H]12	HDF	MTT	24 h	pIC50	3.99
CC(=O)O[C@@]12CO[C@@H]1C[C@H](O)[C@@]1(C)C(=O)[C@H](O)C3=C(C)[C@@H](OC(=O)[C@H](O)[C@@H](NC(=O)OC(C)(C)C)c4ccccc4)C[C@@](O)([C@@H](OC(=O)c4ccccc4)[C@H]21)C3(C)C	SK-BR-3	MTT	24 h	IC50	> 50 µg/mL
Nc1ccn([C@@H]2O[C@H](CO)[C@@H](O)C2(F)F)c(=O)n1	MP41	ATP luminescence	72 h	pIC50	7.11
C[C@H]1COCCN1c1nc(N2CCOC[C@@H]2C)c2ccc(-c3cccc(C(=O)NCCOCCOCCOCCONC(=O)c4ccc(F)c(F)c4Nc4ccc(I)cc4F)c3)nc2n1	D54	WST-1	72 h	pIC50	4.64
N/C(=N\O)c1ccc(-c2cc(CNc3cccc4cccnc34)on2)cc1	HL-60	MTS	72 h	pIC50	5.55
C/C(=N/NC(=O)c1cn(-c2ccccc2)nc1-c1ccc(C)cc1)c1c(O)cc(C)oc1=O	Vero	MTT	48 h	pIC50	3.67
Cc1sc2c(c1C)C(c1ccc(Cl)cc1)=N[C@@H](CC(=O)NCCCCNC(=O)COc1cccc3c1C(=O)N(C1CCC(=O)NC1=O)C3=O)c1nnc(C)n1-2 (stereo partly drawn)	SK-BR-3	CCK-8	72 h	pIC50	< 5.00
COc1cc(C(=O)c2nc(-c3cccc4[nH]cnc34)c[nH]2)cc(OC)c1OC	M14	MTS	72 h	pIC50	7.80
Cc1noc2c1-c1ccc(-c3cnn(C)c3)cc1C(c1ccc(Cl)cc1)=N[C@H]2CC(N)=O	MP41	ATP luminescence	72 h	pIC50	6.42
COc1cc(C(=O)c2nc(-c3cccc4[nH]nnc34)c[nH]2)cc(OC)c1OC	M14	MTS	72 h	pIC50	7.27
COc1ccc(-n2cc(CNC(=O)[C@@]3(C)[C@H](O)CC[C@@]4(C)[C@H]3CC[C@]3(C)[C@@H]4C(=O)C=C4[C@@H]5[C@@H](C)[C@H](C)CC[C@]5(C)CC[C@]43C)nn2)cc1	HDF	MTT	24 h	pIC50	3.96
N#Cc1ccc(-c2cc(COc3cc(=O)oc4ccccc34)on2)cc1	HL-60	MTS	72 h	pIC50	< 4.00
Nc1ccccc1NC(=O)c1ccc(Cn2cnc3c(Nc4ccc(Br)cc4F)ncnc32)cc1	U-266	MTT	72 h	pIC50	6.34

Structure (SMILES)	cell line	test	setting	quantity	value
COc1ccc(NC(=S)N/N=C/c2cccc3cc4ccccc4nc23)cc1	SK-BR-3	MTT	48 h	pIC50	< 4.30
Cc1noc(C)c1-c1cc(C(O)(c2ccccn2)c2ccccn2)c2nc(C3CC3)[nH]c2c1	MP41	ATP luminescence	72 h	pIC50	6.98
COc1ccc(Nc2ncnc3c2ncn3Cc2ccc(C(=O)NO)cc2)cc1	U-266	MTT	72 h	pIC50	5.95
C/C(=N/NC(=O)c1cn(-c2ccccc2)nc1-c1ccc(Br)cc1)c1c(O)cc(C)oc1=O	Vero	MTT	48 h	pIC50	3.72
Clc1ccc(-c2cc(CNc3cccc4cccnc34)on2)c(Cl)c1	HL-60	MTS	72 h	pIC50	4.17
COc1cc(C(=O)c2nc(-c3cccc4[nH]ccc34)c[nH]2)cc2c1OCO2	M14	MTS	72 h	pIC50	8.44
CC(C)C[C@H](NC(=O)[C@H](Cc1ccccc1)NC(=O)c1cnccn1)B(O)O	MP41	ATP luminescence	72 h	pIC50	8.36
Cc1ccc(C(C)C)c(OC2=C(Cl)C(=O)c3ccccc3C2=O)c1	SK-BR-3	MTT	24 h	IC50	> 60 µg/mL
C[C@H]1[C@H](C)CC[C@]2(C)CC[C@]3(C)C(=CC(=O)[C@@H]4[C@@]5(C)CC[C@@H](O)[C@](C)(C(=O)NCc6cn(-c7ccc(Br)cc7)nn6)[C@@H]5CC[C@]43C)[C@H]12	HDF	MTT	24 h	pIC50	3.93
Nc1ccccc1NC(=O)c1ccc(Cn2cnc3c(Nc4ccc(Cl)cc4)ncnc32)cc1	HL-60	MTT	72 h	pIC50	5.95
S=C(N/N=C/c1cccc2cc3ccccc3nc12)Nc1ccccc1	SK-BR-3	MTT	48 h	pIC50	< 4.30
COc1cc(C(=O)c2nc(-c3cccc4[nH]ccc34)c[nH]2)cc2c1OC=CO2	M14	MTS	72 h	pIC50	8.14
O=C1C[C@@H](c2ccccc2)Oc2cc(O)cc(O)c21	Vero	MTT	72 h	pIC50	3.99
COc1ccccc1-n1cc(CNC(=O)[C@@]2(C)[C@H](O)CC[C@@]3(C)[C@H]2CC[C@]2(C)[C@@H]3C(=O)C[C@@H]3[C@@H]4[C@@H](C)[C@H](C)CC[C@]4(C)CC[C@]32C)nn1	HDF	MTT	24 h	pIC50	3.98
O=[N+]([O-])c1ccc(NC(=S)N/N=C/c2cccc3cc4ccccc4nc23)cc1	SK-BR-3	MTT	48 h	pIC50	< 4.30
COc1cc(C(=O)c2nc(-c3ccncc3)c[nH]2)cc(OC)c1OC	M14	MTS	72 h	pIC50	< 6.00
O=C(NO)c1ccc(Cn2cnc3c(Nc4ccc(Br)cc4F)ncnc32)cc1	U-266	MTT	72 h	pIC50	6.12
COc1ccc(-c2nc(N3CCOCC3)c3sc(CN(C)c4ncc(C(=O)NO)cn4)cc3n2)cn1	MP41	ATP luminescence	72 h	pIC50	8.22
O=c1cc(OCc2cc(-c3ccc(Cl)cc3Cl)no2)c2ccccc2o1	HL-60	MTS	72 h	pIC50	< 4.00
